# The source made the active and inactive calls. The rule behind the calls is not given here.
# Assays:
# [1] = system: U-937; experiment: Effect on granulocyte differentiation in U937 cells assessed as CD11c expression after 30 hrs; format: functional, Homo sapiens
# In short: (§1)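 U937 cells were stained with phycoerythrine-conjugated anti-CD11c for 30 min at 4 °C in the dark, with PE-mouse IgG1 as the staining control. Cells were washed in PBS, taken up in PBS with 0.25 µg/mL propidium iodide and analysed by FACS. PI-positive cells were excluded.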
# [2] = system: U-937; experiment: Induction of apoptosis in U937 cells after 30 hrs by FACS analysis; format: functional, cell-based; settings: Homo sapiens
# In short: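 U937 cells in supplemented RPMI were exposed 30 h to compounds dissolved in DMSO (1 or 5 µM). Apoptosis was scored by flow cytometry as the percentage of active caspase 3-positive cells, as the mean of independent duplicates.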
# [3] = system: U-937; experiment: Effect on alpha tubulin acetylation in U937 cells at 5 uM after 24 hrs by Western blot analysis; format: functional, cell-based; settings: Homo sapiens
# [4] = system: U-937; experiment: Effect on alpha tubulin acetylation in U937 cells at 1 uM after 24 hrs by Western blot analysis; format: functional, cell-based; settings: Homo sapiens
# [5] = system: U-937; experiment: Increase in histone H3 acetylation in U937 cells at 5 uM after 24 hrs by Western blot analysis; format: cell-based; settings: Homo sapiens
# [6] = biological target: T1, Histone deacetylase 1 (Homo sapiens, UniProt Q13547); experiment: Inhibition of HDAC1
# T1 sequence (Q13547 whole entry): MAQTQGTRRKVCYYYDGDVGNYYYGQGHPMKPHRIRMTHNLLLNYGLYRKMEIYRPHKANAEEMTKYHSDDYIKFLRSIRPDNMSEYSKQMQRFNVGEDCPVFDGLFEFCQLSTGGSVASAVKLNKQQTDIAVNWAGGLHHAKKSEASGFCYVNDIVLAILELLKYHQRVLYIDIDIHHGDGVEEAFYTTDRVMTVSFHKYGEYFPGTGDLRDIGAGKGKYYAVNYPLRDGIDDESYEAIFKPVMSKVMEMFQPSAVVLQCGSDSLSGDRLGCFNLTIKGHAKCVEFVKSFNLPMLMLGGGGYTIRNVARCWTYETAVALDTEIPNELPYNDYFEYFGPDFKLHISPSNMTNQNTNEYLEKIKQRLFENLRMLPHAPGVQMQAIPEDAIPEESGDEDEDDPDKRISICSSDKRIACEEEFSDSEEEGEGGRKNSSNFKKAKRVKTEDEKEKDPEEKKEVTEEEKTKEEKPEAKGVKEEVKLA
# In short: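 Purified recombinant HDAC1 was incubated with the acetyl-lysine Fluor de Lys substrate, with or without inhibitor. Developer then released a fluorophore, read by fluorimetry. Four scalar concentrations were tested in quadruplicate to derive the IC50.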
# [7] = biological target: Histone deacetylase 4 (Homo sapiens, UniProt P56524); experiment: Inhibition of HDAC4
# Sequence of Histone deacetylase 4 (P56524 whole entry, the tested form may be a part): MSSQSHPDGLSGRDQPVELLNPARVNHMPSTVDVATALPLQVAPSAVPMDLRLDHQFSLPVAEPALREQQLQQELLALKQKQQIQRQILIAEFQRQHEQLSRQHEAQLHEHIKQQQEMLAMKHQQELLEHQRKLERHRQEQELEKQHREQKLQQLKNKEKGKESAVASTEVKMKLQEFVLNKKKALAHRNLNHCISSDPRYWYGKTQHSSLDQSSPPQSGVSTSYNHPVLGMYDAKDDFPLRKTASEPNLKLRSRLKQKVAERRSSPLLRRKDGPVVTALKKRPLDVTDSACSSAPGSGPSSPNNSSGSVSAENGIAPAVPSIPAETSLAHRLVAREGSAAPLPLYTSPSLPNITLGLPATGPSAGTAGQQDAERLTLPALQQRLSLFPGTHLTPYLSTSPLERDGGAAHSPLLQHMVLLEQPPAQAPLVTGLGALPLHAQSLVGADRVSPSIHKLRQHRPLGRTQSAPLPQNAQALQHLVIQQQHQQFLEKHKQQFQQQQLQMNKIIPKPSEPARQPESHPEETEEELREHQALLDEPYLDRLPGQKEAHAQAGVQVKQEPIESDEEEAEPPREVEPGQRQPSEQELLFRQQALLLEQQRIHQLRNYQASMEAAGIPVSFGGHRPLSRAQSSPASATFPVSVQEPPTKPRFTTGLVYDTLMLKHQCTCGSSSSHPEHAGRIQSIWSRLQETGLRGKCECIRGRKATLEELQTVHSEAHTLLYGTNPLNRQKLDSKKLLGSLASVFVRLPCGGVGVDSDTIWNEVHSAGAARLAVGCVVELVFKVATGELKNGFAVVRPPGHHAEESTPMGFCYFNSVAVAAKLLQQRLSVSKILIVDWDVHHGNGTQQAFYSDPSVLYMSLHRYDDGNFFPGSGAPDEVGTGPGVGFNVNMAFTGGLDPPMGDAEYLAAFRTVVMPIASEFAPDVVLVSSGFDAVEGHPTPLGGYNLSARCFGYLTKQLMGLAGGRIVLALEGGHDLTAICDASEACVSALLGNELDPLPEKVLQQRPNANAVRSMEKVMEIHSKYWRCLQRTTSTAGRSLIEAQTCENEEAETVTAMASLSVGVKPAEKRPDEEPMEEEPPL
# In short: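 HDAC4 catalytic fragment (aa 627-1085, C-terminal GST tag, baculovirus-expressed) was used at 2 µg per assay with 1-2 h enzymatic incubation in the fluorimetric deacetylase assay. Four scalar concentrations were tested in quadruplicate, and the IC50 was calculated from fluorescence.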
# [8] = biological target: T1, Histone deacetylase 1; experiment: Inhibition of HDAC1 at 5 uM
# [9] = system: U-937; experiment: Effect on granulocyte differentiation in U937 cells assessed as CD11c expression at 5 uM after 30 hrs; format: functional, cell-based; settings: Homo sapiens; in short: as §1
# [10] = system: U-937; experiment: Effect on cell cycle analysis in U937 cells assessed as accumulation at G1 phase after 30 hrs; format: functional, cell-based; settings: Homo sapiens
# In short: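 U937 cells grown in RPMI with 10% FCS, antibiotics, 10 mM HEPES and 2 mM glutamine at 200 000 cells/mL, then treated 30 h with compounds in DMSO (1 or 5 µM). 2.5 × 10⁵ cells in hypotonic buffer (0.1% Triton X-100, 0.1% sodium citrate, 50 µg/mL propidium iodide, RNAse A), 30 min in the dark. DNA content by flow cytometry; run at least twice.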
IC50 [6] [nM],IC50 [7] [nM],Activity [8],SMILES,Activity [1] [%],Activity [2],Activity [3],Activity [4],Activity [5],Activity [9],Activity [10]
,,,C=CCCCCCCc1ccc[n+](CCCCCCCCCCCCc2ccc[n+](CCCCCCC=C)c2)c1.[Cl-].[I-],30,Active,inactive,inactive,Active,,
,,,C=CCCCCCCc1ccc[n+](CCCCCCCCCCCCCc2ccc[n+](CCCCCCC=C)c2)c1,,Active,inactive,inactive,Active,,
,,,C=CCCCCCC[n+]1cccc(CCCCCCCCCCCCC[n+]2cccc(CCCCC=C)c2)c1,,Active,inactive,inactive,Active,,
,,,Nc1ccccc1NC(=O)c1ccc(CNC(=O)OCc2cccnc2)cc1,,,inactive,inactive,Active,,
530,> 200000,Active,C=CCCCCCC[n+]1cccc(CCCCCCCCCCCC[n+]2cccc(CCCCC=C)c2)c1.[Cl-].[I-],30,Active,inactive,inactive,Active,Active,
,,,c1cc2c[n+](c1)CCCCCCCCCCCCc1ccc[n+](c1)CCCCCCCCCCC2,,,inactive,inactive,,,
,,,c1cc2c[n+](c1)CCCCCCCCCCCCCCc1ccc[n+](c1)CCCCCCCCCCCC2,,,inactive,inactive,,,
,,,c1cc2c[n+](c1)CCCCCCCCCCCCCCc1ccc[n+](c1)CCCCCCCCCCCCC2,,,inactive,inactive,,,
1880,540,,C=CCCCCCC[n+]1cccc(CCCCCCCCCCCC[n+]2cccc(CCCC=C)c2)c1.[Cl-].[I-],30,Active,inactive,inactive,Active,,Active
,,,c1cc2c[n+](c1)CCCCCCCCCCCCCc1ccc[n+](c1)CCCCCCCCCCC2,,,inactive,inactive,Active,,
,,,c1cc2c[n+](c1)CCCCCCCCCCCCCc1ccc[n+](c1)CCCCCCCCCCCC2,,,inactive,inactive,Active,,
,,,c1cc2c[n+](c1)CCCCCCCCCCCCc1ccc[n+](c1)CCCCCCCCCCCC2,,,inactive,inactive,,,
,,,C=CCCCCCC[n+]1cccc(CCCCCCCCCCCCC[n+]2cccc(CCCC=C)c2)c1.[Cl-].[I-],30,Active,inactive,inactive,Active,,
,,,O=C(CCCCCCC(=O)Nc1ccccc1)NO,,,inactive,inactive,Active,,
